From ChEMBL document CHEMBL1121729, “N*-N*-S* tridentate ligand system as potential antitumor agents” (1981)

How the values were obtained:
Sarcoma-180 [1] = experiment: Growth inhibition of cultured Sarcoma cells after 48-h exposure to compound at 4 x 10E-9 M/mL in trail 1; assay type: functional; details: Mus musculus, Sarcoma-180, 48 h
P388 [2] = experiment: Change in body weight of P-388 lymphocytic leukemia implanted CDF1 mice to that of control when 100 mg/kg compound administered; T/C=1.5/0.5; assay type: functional, Mus musculus
In short: (§1)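 CDF1 mice given 10^6 P-388 lymphocytic leukemia cells ip on day 0; drug given ip as a suspension in klucel or in saline plus Tween 80 on days 1, 5 and 9, starting 24 h after tumor transplantation; six mice per group. Read-outs are treated/control (T/C, %) and body weight change in g as treated/control.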

L1210 [3] = experiment: Growth inhibition of cultured L-1210 cells after 48-h exposure to compound at 1.6 x 10E-8 M/mL in trail 1; assay type: functional; details: Mus musculus, L1210, 48 h
L1210 [4] = experiment: Growth inhibition of cultured L-1210 cells after 48-h exposure to compound at 1.6 x 10E-8 M/mL in trail 2; assay type: functional; details: Mus musculus, L1210, 48 h
P388 [5] = experiment: Change in body weight of P-388 lymphocytic leukemia implanted CDF1 mice to that of control when 200 mg/kg compound administered; T/C=1.5/0.5; assay type: functional, Mus musculus; in short: as §1
L1210 [6] = experiment: Growth inhibition of cultured L-1210 cells after 48-h exposure to compound at 4 x 10E-9 M/mL in trail 2; assay type: functional; details: Mus musculus, L1210, 48 h
P388 [7] = experiment: Change in body weight of P-388 lymphocytic leukemia implanted CDF1 mice to that of control when 400 mg/kg compound administered; T/C= -0.8/5; assay type: functional, Mus musculus; in short: as §1
Sarcoma-180 [8] = experiment: Growth inhibition of cultured Sarcoma 180 cells after 48-h exposure to compound at 1.6 x 10E-8 M/mL in trail 2; assay type: functional; details: Mus musculus, Sarcoma-180, 48 h
P388 [9] = experiment: Antitumor activity against P-388 lymphocytic leukemia implanted CDF1 mice to that of control when 400 mg/kg compound administered; assay type: functional, Mus musculus; in short: as §1
P388 [10] = experiment: Antitumor activity against P-388 lymphocytic leukemia implanted CDF1 mice to that of control when 200 mg/kg compound administered; assay type: functional, Mus musculus; in short: as §1
Sarcoma-180 [11] = experiment: Growth inhibition of cultured Sarcoma 180 cells after 48-h exposure to compound at 1.6 x 10E-8 M/mL in trail 1; assay type: functional; details: Mus musculus, Sarcoma-180, 48 h
Sarcoma-180 [12] = experiment: Growth inhibition of cultured Sarcoma cells after 48-h exposure to compound at 4 x 10E-9 M/mL in trail 2; assay type: functional; details: Mus musculus, Sarcoma-180, 48 h
P388 [13] = experiment: Antitumor activity against P-388 lymphocytic leukemia implanted CDF1 mice to that of control when 100 mg/kg compound administered; assay type: functional, Mus musculus; in short: as §1
L1210 [14] = experiment: Growth inhibition of cultured L-1210 cells after 48-h exposure to compound at 4 x 10E-9 M/mL in trail 1; assay type: functional; details: Mus musculus, L1210, 48 h
P388 [15] = experiment: Change in body weight of P-388 lymphocytic leukemia implanted CDF1 mice to that of control when 100 mg/kg compound administered; T/C= -0.2/1.3; assay type: functional, Mus musculus; in short: as §1
P388 [16] = experiment: Change in body weight of P-388 lymphocytic leukemia implanted CDF1 mice to that of control when 200 mg/kg compound administered; T/C= 1/1.3; assay type: functional, Mus musculus; in short: as §1
P388 [17] = experiment: Antitumor activity against P-388 lymphocytic leukemia implanted CDF1 mice to that of control when 400 mg/kg compound administered; toxic; assay type: functional, organism-based; set-up: dose 400 mg/kg; details: Mus musculus; in short: as §1
P388 [18] = experiment: Change in body weight of P-388 lymphocytic leukemia implanted CDF1 mice to that of control when 100 mg/kg compound administered; T/C= 1.5/5; assay type: functional, Mus musculus; in short: as §1
P388 [19] = experiment: Change in body weight of P-388 lymphocytic leukemia implanted CDF1 mice to that of control when 200 mg/kg compound administered; T/C= 1.1/5; assay type: functional, Mus musculus; in short: as §1
P388 [20] = experiment: Change in body weight of P-388 lymphocytic leukemia implanted CDF1 mice to that of control when 400 mg/kg compound administered; T/C= -2.5/5; assay type: functional, Mus musculus; in short: as §1
P388 [21] = experiment: Change in body weight of P-388 lymphocytic leukemia implanted CDF1 mice to that of control when 200 mg/kg compound administered; T/C= 2.1/1.3; assay type: functional, Mus musculus; in short: as §1
P388 [22] = experiment: Change in body weight of P-388 lymphocytic leukemia implanted CDF1 mice to that of control when 100 mg/kg compound administered; T/C= 3.3/1.3; assay type: functional, Mus musculus; in short: as §1
P388 [23] = experiment: Change in body weight of P-388 lymphocytic leukemia implanted CDF1 mice to that of control when 400 mg/kg compound administered; T/C= 0.8/1.3; assay type: functional, Mus musculus; in short: as §1

NC(=S)c1cccc(-c2ccccn2)n1
inhibition at 0.004 µM (Sarcoma-180 [1]): 35%
Change in weight (P388 [2]): 1.5
inhibition at 0.016 µM (L1210 [3]): 95%
inhibition at 0.016 µM (L1210 [4]): 93%
Change in weight (P388 [5]): 1.5
inhibition at 0.004 µM (L1210 [6]): 32%
Change in weight (P388 [7]): -0.8
inhibition at 0.016 µM (Sarcoma-180 [8]): 60%
T/C (P388 [9]): 143%
T/C (P388 [10]): 125%
inhibition at 0.016 µM (Sarcoma-180 [11]): 85%
inhibition at 0.004 µM (Sarcoma-180 [12]): 10%
T/C (P388 [13]): 112%
inhibition at 0.004 µM (L1210 [14]): 51%

C/N=C(/S)c1cccc(-c2ccccn2)n1
Change in weight (P388 [15]): -0.2
Change in weight (P388 [16]): 1
T/C (P388 [17]): Toxic
T/C (P388 [10]): 83%
T/C (P388 [13]): 91%

NC(=S)c1ccc2ccc3cccnc3c2n1
Change in weight (P388 [18]): 1.5
Change in weight (P388 [19]): 1.1
T/C (P388 [9]): 112%
T/C (P388 [10]): 106%
Change in weight (P388 [20]): -2.5
T/C (P388 [13]): 100%

CN(C)C(=S)c1cccc(-c2ccccn2)n1
Change in weight (P388 [21]): 2.1
T/C (P388 [9]): 91%
Change in weight (P388 [22]): 3.3
T/C (P388 [10]): 95%
T/C (P388 [13]): 95%
Change in weight (P388 [23]): 0.8
